Rows were chosen to be rich in hits. Some 1.7% of all compounds tested hit in one or more screens of this group.
SUMO1-SIM PPI: SUMO1-SIM interaction modulation. P63165. SUMO1 binding to a labelled peptide, TR-FRET, 1 h. inhibition, % at 20 µM. 360,000 compounds, 0.33% hits. AID 602429; in the data active = inhibition above about 37%
Scp-1 inhibitor: inhibitors of human Scp-1 phosphatase | inhibition, % at 20 µM | Recombinant Scp1, phosphopeptide, malachite green phosphate absorbance | 340,000 compounds, 0.88% hits | AID 493091 | Q9GZU7;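 active = inhibition above about 50% at 20 µM, limit read from the data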;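 note: plate controls were DMSO wells with enzyme for no effect and wells lacking enzyme for full effect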
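assay system = SCP-1 phosphatase catalytic domain, residues 76-261 | buffer or medium = 50 mM Tris acetate pH 5.5, 0.005% Tween-20, 10 mM MgCl2 | incubation = enzyme reaction 45 min at room temperature, colour 5 min, stabilisation 30 min | signal = Phosphate-binding colour reagent, absorbance read at 630 nm | measure = % inhibition at 20 µM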
STEP block: STEP (human) phosphatase inhibition; AID 588621; 360,000 compounds, 0.25% hits; inhibition, % at 20 µM; recombinant STEP, OMFP fluorogenic substrate, fluorescence;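 active = inhibition at 20 µM, scaled per plate between control wells, above about 37%, limit read from the data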;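 note: 0% = DMSO with enzyme and substrate and 100% = substrate only without enzyme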
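Assay system: isolated STEP enzyme. Buffer or medium: pH 6.0 Bis-Tris with DTT and Tween 20. Also added: fluorogenic phosphatase substrate OMFP at 25 µM final. Dosing: 20 µM, 1% DMSO. Timing: 20 min reaction, room temperature, in the dark. Measured by: fluorescence intensity, excitation 480 nm, emission 540 nm. Evaluation: normalized % inhibition.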
DNMT1 block: inhibitors of human DNMT1; DNMT1 molecular beacon, Hinp1I cleavage, fluorescence; inhibition (reported as % activation of signal), % at 10 µM; 360,000 compounds, 0.83% hits; in the data active = inhibition above about 50%
LMPTP inh: blocks human LMPTP phosphatase; recombinant LMPTP-A, OMFP fluorogenic substrate, fluorescence intensity; 360,000 compounds, 0.22% hits; P24666; inhibition, % at 20 µM;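 active = compounds that cut the enzyme signal by at least half of the control window in the single-dose screen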;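 note: plate controls were DMSO wells with enzyme plus substrate for no effect and substrate without enzyme for full effect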
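Buffer or medium: Bis-Tris pH 6.0, DTT, detergent; Assay system: LMPTP-A enzyme; Quantity: 0.625 nM enzyme; Detection: endpoint fluorescence intensity; Times: 50 min dark incubation at room temperature; Controls: substrate-only low control, DMSO enzyme-plus-substrate high control; Doses: single 20 µM dose; Read-out: percent inhibition versus substrate-only and uninhibited controls; Reagent: 400 µM OMFP.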
STEP conf: confirmation of human STEP phosphatase inhibitors; shares compounds with STEP block; recombinant STEP, OMFP fluorogenic substrate, fluorescence; inhibition, % at 20 µM; 520 compounds, 32% hits; call rule not given here;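 note: 0% = enzyme with substrate plus DMSO and 100% = substrate without enzyme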
The depositor's hits bear a star.

For COC(=O)N/N=C(\CCC(=O)O)c1cccs1 the results were SUMO1-SIM PPI 13, Scp-1 inhibitor -1, STEP block 0, DNMT1 block -11 and LMPTP inh 3.
Screening O=C(CCN1C(=O)c2ccccc2C1=O)Nc1ccc(-c2nc3ccccc3o2)cc1 returned SUMO1-SIM PPI 1, Scp-1 inhibitor 4, STEP block 0, DNMT1 block 42 and LMPTP inh 0.
`CCN1CCN(CCCN(Cc2ccco2)C(=S)Nc2cc(Cl)ccc2C)CC1` gave SUMO1-SIM PPI 0, Scp-1 inhibitor -5, STEP block 41*, DNMT1 block 0, LMPTP inh -3 and STEP conf 12.
Screening CC(=O)N1CCC(N(CCN2CCOCC2)C(=S)Nc2ccc(C)cc2)CC1 returned SUMO1-SIM PPI 2, Scp-1 inhibitor -5, STEP block 63*, DNMT1 block 0, LMPTP inh -3 and STEP conf 21*.
Screening S=C(c1ccc(Br)cc1)N1CCN(Cc2ccccc2)CC1 returned SUMO1-SIM PPI 5, Scp-1 inhibitor -11, STEP block 90*, DNMT1 block 5, LMPTP inh 2 and STEP conf 38*.
For O=C(Nc1ccccc1-c1nc2ccccc2s1)C1=COCCO1 the results were SUMO1-SIM PPI -2, Scp-1 inhibitor 26, STEP block 58*, DNMT1 block 13, LMPTP inh 51* and STEP conf 16.
`COCCCNC(=O)c1cc(C)nn1-c1ccccc1` gave SUMO1-SIM PPI 1, Scp-1 inhibitor -12, STEP block -2, DNMT1 block 2 and LMPTP inh 0.
Screening CC(=O)Nc1ccc(-c2ccnc3c2CC(C)(C(=O)NCCc2ccccc2)O3)cc1 (stereo not drawn) returned SUMO1-SIM PPI -9, STEP block -1, DNMT1 block 3 and LMPTP inh 0.
CCN1CCN(C(=S)c2ccc(Cl)c(Cl)c2)CC1 was read as SUMO1-SIM PPI 1, Scp-1 inhibitor -9, STEP block 91*, DNMT1 block 2, LMPTP inh -1 and STEP conf 51*.
`NNC(=O)C(=O)Nc1ccc(O)cc1` gave SUMO1-SIM PPI -1, Scp-1 inhibitor -2, STEP block -2, DNMT1 block 0 and LMPTP inh 0.
`COc1cccc(-c2nc(-c3ccc(NC(=O)c4cccnc4)cc3)no2)c1` gave SUMO1-SIM PPI 2, Scp-1 inhibitor 5, STEP block -2, DNMT1 block -10 and LMPTP inh 0.
Screening COc1ccc(NC(=O)C2(C)CCN2C(=O)Cc2ccc(Cl)cc2Cl)cc1OC (stereo not drawn) returned SUMO1-SIM PPI -2, STEP block 3, DNMT1 block -2 and LMPTP inh -1.
S=C1NC(C23CC4CC(CC(C4)C2)C3)=CC(c2ccc3c(c2)OCO3)N1 (stereo not drawn) was read as SUMO1-SIM PPI -6, Scp-1 inhibitor -2, STEP block 62*, DNMT1 block -3, LMPTP inh 2 and STEP conf 25*.
Screening CCc1cccc(NC(=O)Cn2c3[n+](c4ccc(C(F)(F)F)cc42)CCCCC3)c1 returned SUMO1-SIM PPI -2, Scp-1 inhibitor 19, STEP block 2, DNMT1 block 0 and LMPTP inh -1.
Screening COc1cccc(CNC(=O)c2cc(S(=O)(=O)N3CCCC3)cn2C)c1 returned SUMO1-SIM PPI -3, Scp-1 inhibitor -9, STEP block 0, DNMT1 block -5 and LMPTP inh 0.
CCC[C@@H]1CCCC/C=C\CCCC(=O)OCCN1C(=O)OC(C)(C)C was read as SUMO1-SIM PPI 5, Scp-1 inhibitor -4, STEP block 3, DNMT1 block 12 and LMPTP inh 2.

Source: PubChem (Sanford-Burnham Center for Chemical Genomics)
